The values below come from PubChem BioAssay AID623912 (Johns Hopkins Ion Channel Center, 2012).

In the test the target is Potassium channel subfamily K member 3 (Rattus norvegicus) (UniProt O54912). Nature of the test: inhibition of rat KCNK3 channel, SAR follow-up, selectivity assay for KCNK9 inhibitor project, cell-based, FluxOR thallium flux, CRC set 2 (AID 623912). To be noted: KCNK3-expressing cells, FluxOR thallium flux fluorescence; for flux ratio, lower = inhibition: at 3 µM (top of the series). The method, boiled down:
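read-out basis = IC50 from normalized flux signal | assay system = induced KCNK3-expressing CHO cells | probe or stimulus = Tl+/K+ sulfate stimulus buffer (5x stock) | times = dye 90 min, compound 20 min, both room temperature | signal = thallium flux fluorescence with FluxOR thallium-sensitive dye, kinetic reading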

Activity calls are given as the source filed them.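 Rule for the calls: active = peak KCNK3 inhibition above a set limit at some dose, plus a fitted dose-response curve; inactive = no KCNK3 inhibition, or no dose-response curve.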

Chain of Potassium channel subfamily K member 3 (Rattus norvegicus) (O54912 whole entry, looked up): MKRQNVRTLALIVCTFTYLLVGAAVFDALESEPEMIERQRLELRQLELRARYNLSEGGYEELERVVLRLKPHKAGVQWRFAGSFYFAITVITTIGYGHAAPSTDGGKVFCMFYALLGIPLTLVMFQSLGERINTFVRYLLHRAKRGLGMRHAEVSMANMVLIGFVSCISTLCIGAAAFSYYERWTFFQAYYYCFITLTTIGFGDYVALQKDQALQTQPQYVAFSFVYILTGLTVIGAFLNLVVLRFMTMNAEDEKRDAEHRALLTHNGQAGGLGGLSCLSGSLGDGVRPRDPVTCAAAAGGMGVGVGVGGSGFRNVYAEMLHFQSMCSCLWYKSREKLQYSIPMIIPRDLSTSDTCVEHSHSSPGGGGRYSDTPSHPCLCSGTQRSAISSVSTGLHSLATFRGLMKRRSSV

Usually IC50 stands for the midpoint of a concentration-inhibition curve. As for `CC(C1CC2CCC1C2)n1c(-c2ccc(Cl)cc2)n[nH]c1=S` (configuration not stated), the IC50 is 240 nM.

In the case of `COc1ccccc1C(=O)Nc1cccc(NC(=O)c2ccccc2OC)c1`, the IC50 was 9.67 nM. As to `CC(c1ccco1)n1c(-c2ccoc2)n[nH]c1=S` (configuration not stated), the “flux ratio, lower = inhibition” value is “inactive”.

For the compound `CC(C1CC2CCC1C2)n1c(SCc2ccccc2)nnc1-c1ccco1` (configuration not stated), the IC50 was 1660 nM. Still for that read-out and setting: then `O=C(Nc1cccc(NC(=O)c2ccccn2)c1)c1ccccc1`, with 85.8 nM; and `CCOc1ccccc1NC(=O)c1cccc(NC(=O)c2ccc(Cl)cc2)c1`, with 139 nM; and `CC(C1CC2CCC1C2)n1c(-c2cccn2C)n[nH]c1=S` (configuration not stated), with 1080 nM. The same measure, in the same setting: then `Cc1ccc(-c2n[nH]c(=S)n2C(C)C2CC3CCC2C3)cc1` (configuration not stated), with 770 nM. On the same count and under the same terms, then `COc1cccc(C(=O)Nc2cccc(NC(=O)c3ccccc3)c2)c1`, with 212 nM.

`CC(C1CC2CCC1C2)N(C)C(=O)c1ccco1` (configuration not stated): the IC50 is 6 nM. Same read-out and setting: for `Cc1cccc(C(=O)Nc2cccc(NC(=O)c3ccccc3Cl)c2)c1` the value was 23 nM; for `CCOc1ccccc1NC(=O)c1cccc(NC(=O)C(C)(C)C)c1`, 1320 nM; for `CCOc1ccccc1C(=O)Nc1cccc(NC(=O)C2CCCC2)c1`, 108 nM. The same measure, in the same setting: for `Cc1cccc(NC(=O)c2ccccc2NC(=O)c2ccccc2)c1` the value was 1380 nM; for `O=C(Nc1cccc(NC(=O)c2ccccc2C(F)(F)F)c1)c1ccccc1`, 130 nM. For `COc1cccc(Cc2n[nH]c(=S)n2C(C)C2CC3CCC2C3)c1` (configuration not stated), the “flux ratio, lower = inhibition” value was “inactive”. Regarding `COc1ccccc1NC(=O)c1cccc(NC(=O)C2CCCC2)c1`, the IC50 was 238 nM. The same measure, in the same setting: for `COc1ccc(C(=O)CSc2nnc(-c3ccco3)n2C(C)C2CC3CCC2C3)cc1OC` (configuration not stated) the value was 2080 nM. Consider `CC(C1CC2CCC1C2)n1c(-c2ccsc2)n[nH]c1=S` (configuration not stated), for which the “flux ratio, lower = inhibition” value was “inactive”.

For `CC(c1cccc2ccccc12)n1c(-c2ccco2)n[nH]c1=S` (configuration not stated), the IC50 is 561 nM.

On to `CCOc1ccccc1NC(=O)c1cccc(NC(=O)C2CCCCC2)c1`, for which the IC50 is 66.9 nM. For the compound `COc1cc(OC)cc(-c2n[nH]c(=S)n2C(C)C2CC3CCC2C3)c1` (configuration not stated), the IC50 was 110 nM. As to `Cc1cccc(S(=O)(=O)Nc2cccc(NC(=O)c3ccccc3)c2)c1`, the half-inhibitory concentration (IC50) is 1450 nM. Same read-out and setting: then `COc1ccccc1C(=O)Nc1cccc(NC(=O)c2ccccc2C)c1`, with 73 nM; and `COc1ccc(C(=O)Nc2cccc(NC(=O)c3ccccc3)c2)cc1`, with 2270 nM. As for `Cc1cccc(C(=O)Nc2cccc(NC(=O)c3ccccc3C(F)(F)F)c2)c1`, the “flux ratio, lower = inhibition” value is “inactive”. Consider `CCOc1ccc(NC(=O)c2cccc(NC(=O)C3CCCC3)c2)cc1`, for which the IC50 is 70.2 nM.

Turning to `CCOc1ccccc1NC(=O)c1cccc(NC(=O)c2cccc(OC)c2)c1`, the IC50 was 5 nM. On the same count and under the same terms, then `CC(C1CC2CCC1C2)n1c(-c2ccoc2)n[nH]c1=S` (configuration not stated), with 298 nM; and `COc1ccccc1-c1n[nH]c(=S)n1C(C)C1CC2CCC1C2` (configuration not stated), with 102 nM. Same read-out and setting: then `Cc1cccc(C(=O)Nc2cccc(NC(=O)c3ccc(Cl)cc3)c2)c1`, with 149 nM; and `CC(C1CC2CCC1C2)n1c(-c2ccco2)n[nH]c1=O` (configuration not stated), with 181 nM; and `CC(c1ccccc1)n1c(-c2ccco2)n[nH]c1=S` (configuration not stated), with 567 nM. Same read-out and setting: for `CSc1nnc(-c2ccco2)n1C(C)C1CC2CCC1C2` (configuration not stated) the value was 873 nM. On to `CCOc1ccccc1NC(=O)c1cccc(NC(=O)C2CCOC2)c1` (configuration not stated), for which the IC50 is 1330 nM. Still for that read-out and setting: then `CC(C)c1ccccc1C(=O)Nc1cccc(NC(=O)c2ccccc2OC(F)(F)F)c1`, with 11 nM; and `O=C(Nc1cccc(NC(=O)c2cccc(C(F)(F)F)c2)c1)c1ccccc1`, with 147 nM. Same read-out and setting: for `CC(C1CC2CCC1C2)n1c(-c2ccccc2)n[nH]c1=S` (configuration not stated) the value was 403 nM; for `Cc1cccc(C(=O)Nc2ccc(C(=O)Nc3ccccc3)cc2)c1`, 183 nM; for `CCOc1cccc(NC(=O)c2cccc(NC(=O)C3CCCC3)c2)c1`, 491 nM. The same measure, in the same setting: for `COc1ccccc1NC(=O)c1cccc(NC(=O)CC2CCCC2)c1` the value was 86 nM. For `CCOc1ccccc1NC(=O)c1cccc(NC(=O)c2ccc(C(F)(F)F)cc2)c1`, the IC50 is 220 nM.

For `CC(C1CC2CCC1C2)n1c(-c2cccs2)n[nH]c1=S` (configuration not stated), the IC50 was 18 nM. In the case of `O=C(Nc1cccc(NC(=O)c2cccc(Cl)c2)c1)c1ccccc1`, the IC50 is 120 nM. As for `COc1ccccc1C(=O)Nc1cccc(NC(=O)c2ccccc2OC(F)(F)F)c1`, the IC50 was 4 nM. Still for that read-out and setting: for `O=C(Nc1cccc(NC(=O)c2ccc(F)cc2)c1)c1ccccc1` the value was 306 nM. Same read-out and setting: then `CCOc1ccccc1NC(=O)c1cccc(NC(=O)c2ccc(OC)cc2)c1`, with 300 nM; and `O=C(Nc1cccc(NC(=O)c2ccsc2)c1)c1ccccc1`, with 162 nM. On the same count and under the same terms, for `S=c1[nH]nc(-c2ccco2)n1CC1CC2CCC1C2` (configuration not stated) the value was 915 nM; for `CCOc1ccccc1NC(=O)c1cccc(NC(=O)CC2CCCC2)c1`, 161 nM; for `COc1ccccc1C(=O)Nc1cc(NC(=O)c2ccccc2C(C)C)ccc1F`, 10 nM. Turning to `Cc1cccc(C(=O)Nc2cccc(NC(=O)c3ccccc3C)c2)c1`, the IC50 was 90.8 nM. Still for that read-out and setting: then `O=C(Nc1cccc(NC(=O)c2ccncc2)c1)c1ccccc1`, with 249 nM; and `CCOc1ccccc1NC(=O)c1cccc(C(=O)NC2CCCC2)c1`, with 342 nM; and `Cc1cccc(C(=O)Nc2cccc(NC(=O)c3ccncc3)c2)c1`, with 27 nM. Still for that read-out and setting: for `CCOc1ccccc1NC(=O)c1cccc(NC(=O)c2ccc(C)cc2)c1` the value was 134 nM; for `CCOc1ccccc1C(=O)Nc1cccc(NC(=O)c2ccccc2OC)c1`, 2 nM. `Cc1cccc(NC(=O)c2cccc(NC(=O)c3ccccc3)c2)c1`: the “flux ratio, lower = inhibition” value was “inactive”. The same measure, in the same setting: then `Cc1cccc(C(=O)Nc2cccc(NC(=O)c3ccc(C(F)(F)F)cc3)c2)c1`, with “inactive”.

For `Cc1cccc(C(=O)Nc2cccc(NC(=O)c3ccc(C(C)(C)C)cc3)c2)c1`, the IC50 is 184 nM. As for `Cc1ccc(C(=O)Nc2cccc(NC(=O)c3ccccc3)c2)cc1`, the “flux ratio, lower = inhibition” value is “inactive”. Regarding `O=C(Nc1cccc(NC(=O)c2ccccc2)c1)c1ccccc1`, the IC50 was 18 nM. Still for that read-out and setting: for `CC(C1CC2CCC1C2)n1c(-c2cccc(Cl)c2)n[nH]c1=S` (configuration not stated) the value was 20 nM.

On to `CC(C)(C)c1ccc(C(=O)Nc2cccc(NC(=O)c3ccccc3)c2)cc1`, for which the “flux ratio, lower = inhibition” value is “inactive”. For the compound `O=C(Nc1cccc(NC(=O)c2cccnc2)c1)c1ccccc1`, the IC50 was 1290 nM. The same measure, in the same setting: for `Cc1cccc(C(=O)Nc2cccc(NC(=O)c3cccc(Cl)c3)c2)c1` the value was 3 nM; for `Cc1cccc(C(=O)Nc2cccc(NC(=O)c3ccccc3C(C)C)c2)c1`, 328 nM. With `CC(C1CC2CCC1C2)n1c(-c2ccccn2)n[nH]c1=S` (configuration not stated), the IC50 was 1300 nM. The same measure, in the same setting: for `COc1ccccc1C(=O)Nc1cccc(NC(=O)c2cccc3ccccc23)c1` the value was 3 nM. Take `O=C(Nc1ccccc1Cl)c1cccc(NC(=O)C2CCCC2)c1`: the IC50 is 202 nM. For the compound `CC(C1CC2CCC1C2)n1c(C2CCOC2)n[nH]c1=S` (configuration not stated), the “flux ratio, lower = inhibition” value was “inactive”.

On to `CC(C1CC2CCC1C2)n1cnnc1-c1ccco1` (configuration not stated), for which the IC50 was 18 nM.

For `CC(C1CC2CCC1C2)n1c(-c2ccccc2Cl)n[nH]c1=S` (configuration not stated), the IC50 was 2050 nM. On to `CCOc1ccccc1NC(=O)c1cccc(NC(=O)c2cccc(C(F)(F)F)c2)c1`, for which the IC50 is 232 nM. Regarding `O=C(Nc1cccc(NC(=O)c2ccc(Cl)cc2)c1)c1ccccc1`, the “flux ratio, lower = inhibition” value was “inactive”. The same measure, in the same setting: for `Cc1cccc(-c2n[nH]c(=S)n2C(C)C2CC3CCC2C3)c1` (configuration not stated) the value was “inactive”.

Consider `CC(C1CC2CCC1C2)n1c(-c2cccnc2)n[nH]c1=S` (configuration not stated), for which the IC50 is 1020 nM. The same measure, in the same setting: for `Cc1cccc(C(=O)Nc2ccccc2NC(=O)c2ccccc2)c1` the value was 260 nM; for `CCOc1ccccc1NC(=O)c1cccc(NC(=O)c2ccccc2OC(F)(F)F)c1`, 114 nM; for `S=c1[nH]nc(-c2ccco2)n1CC1CCCCC1`, 606 nM. The same measure, in the same setting: for `CC(C1CCCCC1)n1c(-c2ccco2)n[nH]c1=S` (configuration not stated) the value was 44 nM; for `O=C(Nc1cccc(NC(=O)c2cccc(F)c2)c1)c1ccccc1`, 44.2 nM; for `CC(C)Oc1ccccc1C(=O)Nc1cccc(NC(=O)c2ccccc2OC(F)(F)F)c1`, 1 nM. With `CC(C1CC2CCC1C2)n1c(SCC#N)nnc1-c1cccs1` (configuration not stated), the “flux ratio, lower = inhibition” value was “inactive”. Still for that read-out and setting: for `CC(C1CC2CCC1C2)n1c(SC(F)F)nnc1-c1ccco1` (configuration not stated) the value was “inactive”. Turning to `O=C(Nc1cccc(NC(=O)c2ccccc2Cl)c1)c1ccccc1`, the IC50 is 311 nM. Still for that read-out and setting: then `Cc1cccc(C(=O)Nc2cccc(NC(=O)c3cccs3)c2)c1`, with 3 nM.

For the compound `CCOc1ccccc1NC(=O)c1cccc(NC(=O)c2ccccc2C(F)(F)F)c1`, the IC50 is 29.5 nM. Same read-out and setting: then `COc1cccc(OC)c1C(=O)Nc1cccc(NC(=O)c2cccc(C)c2)c1`, with 148 nM; and `Cc1cccc(C(=O)Nc2cccc(NC(=O)c3ccc(N(C)C)cc3)c2)c1`, with 145 nM; and `S=c1[nH]nc(-c2ccco2)n1C1CC2CCC1C2` (configuration not stated), with 37 nM. Same read-out and setting: for `COc1cccc(-c2nnc(S(C)(=O)=O)n2C(C)C2CC3CCC2C3)c1` (configuration not stated) the value was 106 nM.

`COc1ccccc1NC(=O)c1cccc(NC(=O)c2ccccc2C(F)(F)F)c1`: the IC50 is 42 nM. The same measure, in the same setting: then `COc1cccc(-c2n[nH]c(=S)n2C(C)C2CC3CCC2C3)c1OC` (configuration not stated), with 15 nM.

Consider `CCOc1ccccc1C(=O)Nc1cccc(NC(=O)c2cccc(C)c2)c1`, for which the IC50 was 7.46 nM. Turning to `CCOc1ccccc1NC(=O)c1cccc(NC(=O)CC2CCCCC2)c1`, the IC50 is 217 nM. On the same count and under the same terms, then `Cc1cccc(C(=O)Nc2cccc(C(=O)Nc3ccccc3)c2)c1`, with 850 nM.
